Structures can show the parent of a compound that is named as a salt.
How the values were obtained:
PC-3 [1] = assay: Cytotoxicity against human PC3 cells assessed as inhibition of cell viability after 48 hrs by MTT assay; format: functional, cell-based; conditions: PC-3, 48 h
Outline: (§1)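 Cells were seeded at 2.5‒5 x 10^3 per well in DMEM or RPMI with 10% FBS and grown 24 h at 37 °C under CO2. Compounds diluted in medium were added alongside vehicle control for 48 h. MTT (0.5 mg/mL) was added for 4 h, formazan dissolved in DMSO and absorbance read at 570 nm. IC50 is the concentration giving 50% loss of viability; mean ± SD of three experiments, each in triplicate.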

PC-3 [2] = assay: Potency index, ratio of curcumin IC50 to test compound IC50 for human PC3 cells; format: functional
HeLa = assay: Cytotoxicity against human HeLa cells assessed as inhibition of cell viability after 48 hrs by MTT assay; format: functional, cell-based; outline: as §1
NCI-H460 [3] = assay: Potency index, ratio of curcumin IC50 to test compound IC50 for human NCI-H460 cells; format: functional
4T1 = assay: Cytotoxicity against mouse 4T1 cells assessed as inhibition of cell viability after 48 hrs by MTT assay; format: functional, cell-based; conditions: 4T1, 48 h; outline: as §1
NCI-H460 [4] = assay: Cytotoxicity against human NCI-H460 cells assessed as inhibition of cell viability after 48 hrs by MTT assay; format: functional, cell-based; conditions: NCI-H460, 48 h; outline: as §1
DU-145 [5] = assay: Potency index, ratio of curcumin IC50 to test compound IC50 for human DU145 cells; format: functional
DU-145 [6] = assay: Cytotoxicity against human DU145 cells assessed as inhibition of cell viability after 48 hrs by MTT assay; format: functional, cell-based; conditions: DU-145, 48 h; outline: as §1
HGC-27 = assay: Cytotoxicity against human HGC27 cells assessed as inhibition of cell viability after 48 hrs by MTT assay; format: functional, cell-based; conditions: HGC-27, 48 h; outline: as §1

COc1ccc(-c2c(/C=C/C(=O)/C=C/c3cc(OC)c(OC)cc3OC)nc3ccccn23)cc1
IC50 (PC-3 [1]): 7.24 µM
Ratio IC50 (PC-3 [2]): 2.6
IC50 (HeLa): 9.41 µM
Ratio IC50 (NCI-H460 [3]): 3.1
IC50 (4T1): 4.69 µM
IC50 (NCI-H460 [4]): 5.52 µM
Ratio IC50 (DU-145 [5]): 5.9
IC50 (DU-145 [6]): 5.63 µM
IC50 (HGC-27): 8.77 µM

COc1ccc(/C=C/C(=O)/C=C/c2nc3ccccn3c2-c2ccc(F)c(F)c2)c(OC)c1
IC50 (PC-3 [1]): 8.94 µM
Ratio IC50 (PC-3 [2]): 2.1
IC50 (HeLa): 8.41 µM
Ratio IC50 (NCI-H460 [3]): 1.8
IC50 (4T1): 9.72 µM
IC50 (NCI-H460 [4]): 9.53 µM
Ratio IC50 (DU-145 [5]): 3.9
IC50 (DU-145 [6]): 8.46 µM
IC50 (HGC-27): 10.3 µM

COc1ccc(/C=C/C(=O)/C=C/c2nc3ccccn3c2-c2ccccc2)cc1
IC50 (PC-3 [1]): > 10 µM
IC50 (HeLa): > 10 µM
IC50 (4T1): > 10 µM
IC50 (NCI-H460 [4]): > 10 µM
IC50 (DU-145 [6]): > 10 µM
IC50 (HGC-27): > 10 µM

COc1ccc(/C=C/C(=O)/C=C/c2nc3ccccn3c2-c2ccccc2)cc1OC
IC50 (PC-3 [1]): > 10 µM
IC50 (HeLa): > 10 µM
IC50 (4T1): > 10 µM
IC50 (NCI-H460 [4]): > 10 µM
IC50 (DU-145 [6]): > 10 µM
IC50 (HGC-27): > 10 µM

COc1ccc(-c2c(/C=C/C(=O)/C=C/c3ccc(OC)c(OC)c3)nc3ccccn23)cc1
IC50 (PC-3 [1]): 3.64 µM
Ratio IC50 (PC-3 [2]): 5.1
IC50 (HeLa): 6.66 µM
Ratio IC50 (NCI-H460 [3]): 4
IC50 (4T1): 5.61 µM
IC50 (NCI-H460 [4]): 4.28 µM
Ratio IC50 (DU-145 [5]): 8.3
IC50 (DU-145 [6]): 4 µM
IC50 (HGC-27): 7.84 µM

COc1ccc(OC)c(/C=C/C(=O)/C=C/c2nc3ccccn3c2-c2ccccc2)c1
IC50 (PC-3 [1]): 3.03 µM
Ratio IC50 (PC-3 [2]): 6.1
IC50 (HeLa): 5.51 µM
Ratio IC50 (NCI-H460 [3]): 4.3
IC50 (4T1): 3.38 µM
IC50 (NCI-H460 [4]): 4.01 µM
Ratio IC50 (DU-145 [5]): 9.8
IC50 (DU-145 [6]): 3.38 µM
IC50 (HGC-27): 7.08 µM

COc1cccc(-c2c(/C=C/C(=O)/C=C/c3ccc(OC)c(OC)c3)nc3ccccn23)c1
IC50 (PC-3 [1]): > 10 µM
IC50 (HeLa): > 10 µM
IC50 (4T1): > 10 µM
IC50 (NCI-H460 [4]): > 10 µM
IC50 (DU-145 [6]): > 10 µM
IC50 (HGC-27): > 10 µM

COc1ccc(/C=C/C(=O)/C=C/c2nc3ccccn3c2-c2ccc(OC)cc2)cc1
IC50 (PC-3 [1]): > 10 µM
IC50 (HeLa): > 10 µM
IC50 (4T1): > 10 µM
IC50 (NCI-H460 [4]): > 10 µM
IC50 (DU-145 [6]): > 10 µM
IC50 (HGC-27): > 10 µM

COc1ccc(OC)c(/C=C/C(=O)/C=C/c2nc3ccccn3c2-c2ccc(F)c(F)c2)c1
IC50 (PC-3 [1]): 2.84 µM
Ratio IC50 (PC-3 [2]): 6.6
IC50 (HeLa): 4.93 µM
Ratio IC50 (NCI-H460 [3]): 5.5
IC50 (4T1): 3.27 µM
IC50 (NCI-H460 [4]): 3.11 µM
Ratio IC50 (DU-145 [5]): 7.9
IC50 (DU-145 [6]): 4.19 µM
IC50 (HGC-27): 6.35 µM

COc1ccc(/C=C/C(=O)/C=C/c2nc3ccccn3c2-c2ccc(F)c(F)c2)cc1OC
IC50 (PC-3 [1]): 5.43 µM
Ratio IC50 (PC-3 [2]): 3.4
IC50 (HeLa): 5.58 µM
Ratio IC50 (NCI-H460 [3]): 5.7
IC50 (4T1): 3.45 µM
IC50 (NCI-H460 [4]): 3.01 µM
Ratio IC50 (DU-145 [5]): 6.8
IC50 (DU-145 [6]): 4.87 µM
IC50 (HGC-27): 3.38 µM

CC[C@]1(O)C[C@H]2CN(CCc3c([nH]c4ccccc34)[C@@](C(=O)OC)(c3cc4c(cc3OC)N(C=O)[C@H]3[C@@](O)(C(=O)OC)[C@H](OC(C)=O)[C@]5(CC)C=CCN6CC[C@]43[C@@H]65)C2)C1 [VINCRISTINE SULFATE]
IC50 (DU-145 [6]): 71.8 µM

COc1ccc(-c2c(/C=C/C(=O)/C=C/c3ccc(OC)cc3OC)nc3ccccn23)cc1
IC50 (PC-3 [1]): > 10 µM
IC50 (HeLa): > 10 µM
IC50 (4T1): > 10 µM
IC50 (NCI-H460 [4]): > 10 µM
IC50 (DU-145 [6]): > 10 µM
IC50 (HGC-27): > 10 µM

COc1cc(OC)c(OC)cc1/C=C/C(=O)/C=C/c1nc2ccccn2c1-c1ccccc1
IC50 (PC-3 [1]): 2.75 µM
Ratio IC50 (PC-3 [2]): 6.8
IC50 (HeLa): 1.67 µM
Ratio IC50 (NCI-H460 [3]): 6
IC50 (4T1): 1.68 µM
IC50 (NCI-H460 [4]): 2.84 µM
Ratio IC50 (DU-145 [5]): 8.9
IC50 (DU-145 [6]): 3.71 µM
IC50 (HGC-27): 5.38 µM

COc1ccc(/C=C/C(=O)/C=C/c2nc3ccccn3c2-c2cccc(OC)c2)cc1
IC50 (PC-3 [1]): > 10 µM
IC50 (HeLa): > 10 µM
IC50 (4T1): > 10 µM
IC50 (NCI-H460 [4]): > 10 µM
IC50 (DU-145 [6]): > 10 µM
IC50 (HGC-27): > 10 µM

COc1ccc(/C=C/C(=O)/C=C/c2nc3ccccn3c2-c2ccc(F)c(F)c2)cc1
IC50 (PC-3 [1]): > 10 µM
IC50 (HeLa): > 10 µM
IC50 (4T1): > 10 µM
IC50 (NCI-H460 [4]): > 10 µM
IC50 (DU-145 [6]): > 10 µM
IC50 (HGC-27): > 10 µM

COc1cccc(-c2c(/C=C/C(=O)/C=C/c3cc(OC)ccc3OC)nc3ccccn23)c1
IC50 (PC-3 [1]): > 10 µM
IC50 (HeLa): > 10 µM
IC50 (4T1): > 10 µM
IC50 (NCI-H460 [4]): > 10 µM
IC50 (DU-145 [6]): > 10 µM
IC50 (HGC-27): > 10 µM

COc1cccc(-c2c(/C=C/C(=O)/C=C/c3ccc(OC)cc3OC)nc3ccccn23)c1
IC50 (PC-3 [1]): > 10 µM
IC50 (HeLa): > 10 µM
IC50 (4T1): > 10 µM
IC50 (NCI-H460 [4]): > 10 µM
IC50 (DU-145 [6]): > 10 µM
IC50 (HGC-27): > 10 µM

COc1ccc(-c2c(/C=C/C(=O)/C=C/c3cc(OC)ccc3OC)nc3ccccn23)cc1
IC50 (PC-3 [1]): > 10 µM
IC50 (HeLa): > 10 µM
IC50 (4T1): > 10 µM
IC50 (NCI-H460 [4]): > 10 µM
IC50 (DU-145 [6]): > 10 µM
IC50 (HGC-27): > 10 µM

COc1ccc(/C=C/C(=O)/C=C/c2nc3ccccn3c2-c2ccccc2)c(OC)c1
IC50 (PC-3 [1]): > 10 µM
IC50 (HeLa): > 10 µM
IC50 (4T1): > 10 µM
IC50 (NCI-H460 [4]): > 10 µM
IC50 (DU-145 [6]): > 10 µM
IC50 (HGC-27): > 10 µM

COc1cc(OC)c(/C=C/C(=O)/C=C/c2nc3ccccn3c2-c2ccccc2)c(OC)c1
IC50 (PC-3 [1]): > 10 µM
IC50 (HeLa): > 10 µM
IC50 (4T1): > 10 µM
IC50 (NCI-H460 [4]): > 10 µM
IC50 (DU-145 [6]): > 10 µM
IC50 (HGC-27): > 10 µM

COc1cc(/C=C/C(=O)CC(=O)/C=C/c2ccc(O)c(OC)c2)ccc1O [CURCUMIN]
IC50 (PC-3 [1]): 18.7 µM

From ChEMBL document CHEMBL4251576, “Synthesis and biological evaluation of curcumin inspired imidazo[1,2-a]pyridine analogues as tubulin polymerization inhibitors” (Eur J Med Chem, 2018)
